Measurements: ChEMBL document CHEMBL4033652, “Design, synthesis, and pharmacological evaluation of 4-azolyl-benzamide derivatives as novel GPR52 agonists” (Bioorg Med Chem, 2017)
Calls of active or inactive are those of the source. No cut-off for these calls is given here.

How the values were obtained:
[1] = molecular target: T1, G-protein coupled receptor 52 (Homo sapiens, UniProt Q9Y2T5); experiment: Agonist activity at human GPR52 expressed in CHO cells assessed as increase in cAMP level after 30 mins by AlphaScreen assay; type: functional, cell-based
T1 sequence (Q9Y2T5 whole entry): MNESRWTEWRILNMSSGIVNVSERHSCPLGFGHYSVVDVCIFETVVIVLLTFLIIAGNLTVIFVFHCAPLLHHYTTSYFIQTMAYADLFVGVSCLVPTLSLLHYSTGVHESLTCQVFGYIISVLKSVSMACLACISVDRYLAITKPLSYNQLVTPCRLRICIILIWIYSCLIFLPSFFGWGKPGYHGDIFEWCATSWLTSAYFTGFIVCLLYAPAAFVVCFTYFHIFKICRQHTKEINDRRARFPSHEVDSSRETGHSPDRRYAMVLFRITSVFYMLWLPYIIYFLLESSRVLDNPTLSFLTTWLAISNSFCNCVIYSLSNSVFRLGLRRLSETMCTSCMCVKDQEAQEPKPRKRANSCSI
Summary of the method: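 CHO cells stably expressing human GPR52 (10,000/well) exposed to compound at various concentrations, 30 min, 37°C, in HBSS with 5 mM HEPES pH 7.6, 0.5% BSA, 100 µM IBMX and 100 µM Ro20-1724. AlphaScreen acceptor/donor beads added overnight at room temperature. Response expressed relative to a reference benzofuran agonist (100%). EC50 from mean curves, n = 2–4, 95% CI.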

[2] = molecular target: T1, G-protein coupled receptor 52; experiment: Agonist activity at human GPR52 expressed in CHO cells assessed as increase in cAMP level after 30 mins by AlphaScreen assay relative to (N-(2-hydroxyethyl)-3-(2-(3-(trifluoromethyl)benzyl)-1-benzofuran-4-yl)benzamide); type: functional, cell-based
Summary of the method: (§1)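 CHO cells stably expressing human GPR52, 10,000 cells per well, exposed to compound 30 min at 37°C in HBSS with 5 mM HEPES pH 7.6, 0.5% BSA, 100 µM IBMX and 100 µM Ro20-1724. cAMP measured by AlphaScreen with acceptor and biotinylated donor beads after overnight room-temperature incubation. Emax set relative to the reference benzofuran benzamide (100%). EC50 taken from mean curves, n = 2–4, with 95% CI.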

[3] = Oral bioavailability in Sprague-Dawley rat at 1 mg/kg administered as cassette dose by LC-MS/MS analysis; type: ADME, organism-based; conditions: in vivo
Summary of the method: (§2)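 Cassette dosing in non-fasted male SD rats (n = 3): i.v. 0.1 mg/kg or p.o. 1 mg/kg. Plasma prepared from blood, deproteinized, centrifuged, supernatant measured by LC/MS/MS. AUC taken over 0–8 h.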

[4] = AUC (0 to 8 hrs) in Sprague-Dawley rat at 1 mg/kg, po administered as cassette dose by LC-MS/MS analysis; type: ADME, organism-based; parameters: time < 8 hr, dose 1 mg/kg, route oral; conditions: in vivo; summary of the method: as §2
[5] = Total clearance in Sprague-Dawley rat at 0.1 mg/kg, iv or 1 mg/kg, po administered as cassette dose by LC/MS/MS analysis; type: ADME, organism-based; conditions: in vivo; summary of the method: as §2
[6] = MRT in ICR mouse brain at 10 mg/kg, po by LC/MS/MS analysis; type: ADME, organism-based
Summary of the method: (§3)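 Male ICR mice dosed orally at 10 or 30 mg/kg as a suspension in 0.5% methylcellulose. Blood and brain taken at 0.25, 0.5, 1, 2, 4, 8 and 24 h, n = 3 per time point. Plasma separated; brain homogenized in saline. Samples mixed with acetonitrile, centrifuged, supernatant quantified by LC/MS/MS.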

Homo sapiens = organism: Homo sapiens; experiment: Inhibition of AMPA receptor (unknown origin) at 10 uM
Brain [7] = experiment: AUC (0 to 24 hrs) in ICR mouse brain at 30 mg/kg, po by LC/MS/MS analysis; type: ADME, organism-based; parameters: time < 24 hr, dose 30 mg/kg, route oral; conditions: in vivo; summary of the method: as §3
[8] = molecular target: Glutamate [NMDA] receptor (Homo sapiens) (UniProt Q05586+Q12879+Q13224+O15399+O60391+Q14957+Q8TCU5); experiment: Inhibition of NMDA receptor (unknown origin) at 10 uM
[9] = MRT in ICR mouse plasma at 30 mg/kg, po by LC/MS/MS analysis; type: ADME, organism-based; summary of the method: as §3
[10] = molecular target: 5-hydroxytryptamine receptor 2A (Homo sapiens) (UniProt P28223); experiment: Inhibition of 5-HT2 receptor (unknown origin) at 10 uM
Chain of 5-hydroxytryptamine receptor 2A (Homo sapiens) (P28223 whole entry): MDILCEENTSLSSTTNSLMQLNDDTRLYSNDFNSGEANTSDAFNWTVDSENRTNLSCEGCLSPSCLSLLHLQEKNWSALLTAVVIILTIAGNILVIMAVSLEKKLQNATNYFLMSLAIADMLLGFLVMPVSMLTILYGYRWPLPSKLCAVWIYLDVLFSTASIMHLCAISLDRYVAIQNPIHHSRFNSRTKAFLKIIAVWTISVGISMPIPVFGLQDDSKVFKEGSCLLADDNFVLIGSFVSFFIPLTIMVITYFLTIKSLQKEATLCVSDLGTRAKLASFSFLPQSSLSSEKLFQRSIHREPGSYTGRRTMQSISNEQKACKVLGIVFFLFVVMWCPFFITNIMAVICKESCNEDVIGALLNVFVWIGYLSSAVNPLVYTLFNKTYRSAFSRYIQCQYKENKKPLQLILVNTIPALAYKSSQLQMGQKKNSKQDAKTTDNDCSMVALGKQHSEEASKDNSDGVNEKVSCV

[11] = Cmax in ICR mouse brain at 30 mg/kg, po by LC/MS/MS analysis; type: ADME, organism-based; parameters: dose 30 mg/kg, route oral; summary of the method: as §3
[12] = molecular target: G-protein coupled receptor 52 (Mus musculus, UniProt P0C5J4); experiment: Agonist activity at mouse GPR52
Chain of G-protein coupled receptor 52 (Mus musculus, UniProt P0C5J4) (P0C5J4 whole entry): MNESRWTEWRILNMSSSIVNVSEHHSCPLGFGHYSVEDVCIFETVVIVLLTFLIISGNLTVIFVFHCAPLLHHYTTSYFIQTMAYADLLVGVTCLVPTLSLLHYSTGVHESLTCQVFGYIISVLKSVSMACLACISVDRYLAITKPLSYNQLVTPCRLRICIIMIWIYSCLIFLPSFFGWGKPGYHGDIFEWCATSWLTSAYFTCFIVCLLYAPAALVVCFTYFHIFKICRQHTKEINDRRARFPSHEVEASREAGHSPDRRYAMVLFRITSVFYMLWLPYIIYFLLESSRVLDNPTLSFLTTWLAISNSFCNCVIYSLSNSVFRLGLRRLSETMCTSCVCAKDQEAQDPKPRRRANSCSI

[13] = MRT in ICR mouse brain at 30 mg/kg, po by LC/MS/MS analysis; type: ADME, organism-based; summary of the method: as §3
[14] = molecular target: D(1A) dopamine receptor (Homo sapiens) (UniProt P21728); experiment: Inhibition of dopamine D1 receptor (unknown origin) at 10 uM
Chain of D(1A) dopamine receptor (Homo sapiens) (P21728 whole entry): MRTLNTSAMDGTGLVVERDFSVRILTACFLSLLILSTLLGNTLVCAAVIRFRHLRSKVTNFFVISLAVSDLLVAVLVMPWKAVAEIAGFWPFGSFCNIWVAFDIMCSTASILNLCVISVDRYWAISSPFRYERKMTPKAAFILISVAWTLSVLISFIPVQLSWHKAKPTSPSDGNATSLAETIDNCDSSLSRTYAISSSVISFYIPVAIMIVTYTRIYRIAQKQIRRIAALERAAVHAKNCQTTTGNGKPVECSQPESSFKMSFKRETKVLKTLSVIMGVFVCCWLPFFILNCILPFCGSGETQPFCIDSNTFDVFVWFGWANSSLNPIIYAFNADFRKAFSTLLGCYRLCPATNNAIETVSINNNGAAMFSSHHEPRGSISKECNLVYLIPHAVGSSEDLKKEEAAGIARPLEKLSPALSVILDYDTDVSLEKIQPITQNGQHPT

[15] = Metabolic stability in human liver microsomes at 1 uM after 15 to 30 mins in presence of NADPH by LC/MS/MS analysis; type: ADME, microsome; conditions: read-out: Stability
Summary of the method: (§4)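 Human, rat or mouse liver microsomes (0.2 mg/mL protein) incubated with test compound at 1 µmol/L in 50 mmol/L phosphate buffer pH 7.4. Reaction started with an NADPH-generating system, run 15 and 30 min at 37°C, stopped with acetonitrile. Duplicates. Parent compound loss measured by LC/MS/MS.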

[16] = Metabolic stability in mouse liver microsomes at 1 uM after 15 to 30 mins in presence of NADPH by LC/MS/MS analysis; type: ADME, microsome; conditions: read-out: Stability; summary of the method: as §4
[17] = Ratio of AUC (0 to 24 hrs) in ICR mouse brain to plasma at 30 mg/kg, po; type: ADME, organism-based; conditions: brain and plasma, read-out: Ratio AUC
[18] = molecular target: G-protein coupled receptor 52 (Mus musculus) (UniProt P0C5J4); experiment: Agonist activity at mouse GPR52 relative to (N-(2-hydroxyethyl)-3-(2-(3-(trifluoromethyl)benzyl)-1-benzofuran-4-yl)benzamide)
Chain of G-protein coupled receptor 52 (Mus musculus) (P0C5J4 whole entry): as the sequence (P0C5J4 whole entry) above

[19] = Cmax in ICR mouse brain at 10 mg/kg, po by LC/MS/MS analysis; type: ADME, organism-based; parameters: dose 10 mg/kg, route oral; summary of the method: as §3
[20] = Protein binding in ICR mouse plasma at 1 uM after 24 hrs by LC/MS/MS based equilibrium dailysis method; type: ADME, cell-free; conditions: read-out: PPB (converted)
Summary of the method: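 Plasma from male ICR mice spiked with compound at a final 1 µmol/L. Equilibrium dialysis (MWCO 6–8 kDa) against PBS for 24 h at room temperature. Both sides quantified by LC-MS/MS; bound fraction calculated from the plasma and PBS concentrations.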

[21] = AUC (0 to 24 hrs) in ICR mouse plasma at 30 mg/kg, po by LC/MS/MS analysis; type: ADME, organism-based; parameters: time < 24 hr, dose 30 mg/kg, route oral; summary of the method: as §3
Brain [22] = experiment: AUC (0 to 24 hrs) in ICR mouse brain at 10 mg/kg, po by LC/MS/MS analysis; type: ADME, organism-based; parameters: time < 24 hr, dose 10 mg/kg, route oral; conditions: in vivo; summary of the method: as §3
[23] = Cmax in ICR mouse plasma at 10 mg/kg, po by LC/MS/MS analysis; type: ADME, organism-based; parameters: dose 10 mg/kg, route oral; summary of the method: as §3
[24] = Metabolic stability in rat liver microsomes at 1 uM after 15 to 30 mins in presence of NADPH by LC/MS/MS analysis; type: ADME, microsome; conditions: read-out: Stability; summary of the method: as §4
[25] = Tmax in ICR mouse plasma at 30 mg/kg, po by LC/MS/MS analysis; type: ADME, organism-based; summary of the method: as §3
[26] = Tmax in ICR mouse plasma at 10 mg/kg, po by LC/MS/MS analysis; type: ADME, organism-based; summary of the method: as §3
[27] = AUC (0 to 24 hrs) in ICR mouse plasma at 10 mg/kg, po by LC/MS/MS analysis; type: ADME, organism-based; parameters: time < 24 hr, dose 10 mg/kg, route oral; summary of the method: as §3
[28] = MRT in ICR mouse plasma at 10 mg/kg, po by LC/MS/MS analysis; type: ADME, organism-based; summary of the method: as §3
[29] = Tmax in ICR mouse brain at 30 mg/kg, po by LC/MS/MS analysis; type: ADME, organism-based; summary of the method: as §3
Mus musculus [30] = experiment: Toxicity in ICR mouse model of methamphetamine-induced hyperlocomotion assessed as cataleptogenic effect at 10 mg/kg, po; type: organism-based; conditions: in vivo
dopamine D2L receptor = dopamine D2L receptor (Homo sapiens, UniProt P14416); experiment: Inhibition of dopamine D2L receptor (unknown origin) at 10 uM
Chain of dopamine D2L receptor (P14416 whole entry): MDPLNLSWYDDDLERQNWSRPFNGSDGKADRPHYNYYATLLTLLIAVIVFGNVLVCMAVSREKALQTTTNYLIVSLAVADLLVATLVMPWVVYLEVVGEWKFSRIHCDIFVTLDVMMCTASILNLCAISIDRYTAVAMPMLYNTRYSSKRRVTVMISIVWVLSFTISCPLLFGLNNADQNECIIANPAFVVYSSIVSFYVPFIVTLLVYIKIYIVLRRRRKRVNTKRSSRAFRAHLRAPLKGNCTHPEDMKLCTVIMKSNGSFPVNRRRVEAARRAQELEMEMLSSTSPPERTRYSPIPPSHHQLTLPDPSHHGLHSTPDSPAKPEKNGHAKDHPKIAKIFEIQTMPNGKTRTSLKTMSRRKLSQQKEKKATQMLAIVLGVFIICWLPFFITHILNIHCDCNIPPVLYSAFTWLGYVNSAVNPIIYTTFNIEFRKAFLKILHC

[31] = Tmax in ICR mouse brain at 10 mg/kg, po by LC/MS/MS analysis; type: ADME, organism-based; summary of the method: as §3
[32] = Ratio of AUC (0 to 24 hrs) in ICR mouse brain to plasma at 10 mg/kg, po; type: ADME, organism-based; conditions: brain and plasma, read-out: Ratio AUC
[33] = Cmax in ICR mouse plasma at 30 mg/kg, po by LC/MS/MS analysis; type: ADME, organism-based; parameters: dose 30 mg/kg, route oral; summary of the method: as §3
Mus musculus [34] = experiment: Anti-psychotic activity in ICR mouse assessed as inhibition of methamphetamine-induced hyperlocomotion at 10 mg/kg, po pretreated for 60 mins followed by methamphetamine administration measured after 150 mins; type: functional, organism-based
Summary of the method: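 Male ICR mice aged 7–8 weeks, housed singly in activity-monitor cages and habituated 60 min. Compound given p.o. (1–30 mg/kg range tested). Methamphetamine 2 mg/kg s.c. given 60 min later. Activity counts recorded for 150 min after compound dosing. Mean ± SEM, t-test and Williams test.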

[35] = molecular target: T1, G-protein coupled receptor 52; experiment: Agonist activity at human GPR52 expressed in CHO cells assessed as increase in cAMP level at 1 uM after 30 mins by AlphaScreen assay relative to (N-(2-hydroxyethyl)-3-(2-(3-(trifluoromethyl)benzyl)-1-benzofuran-4-yl)benzamide); type: functional, cell-based; summary of the method: as §1

Cc1cc(-c2sc(Cc3cccc(Cl)c3)nc2C)ccc1C(N)=O
EC50 [1]: 130 nM | Emax [2]: 75%

Cc1cc(-c2cc(Cc3cc(F)cc(C(F)(F)F)c3)nn2C)ccc1C(N)=O
bioavailability [3]: 30.5% | EC50 [1]: 23 nM | AUC(0-t) at 8 h [4]: 155 ng·h/mL | Emax [2]: 123% | clearance [5]: 32.9 mL/min/kg

Cc1nc(Cc2cccc(C(F)(F)F)c2)sc1-c1ccc(C(N)=O)c(F)c1
EC50 [1]: 380 nM | Emax [2]: 84%

Cc1cc(-n2nc(Cc3cc(F)cc(C(F)(F)F)c3)nc2C)ccc1C(N)=O [TP-024]
MRT [6]: 2.06 h | inhibition (Homo sapiens): < 50% | AUC (Brain [7]): 10.414 µg·h/g | inhibition [8]: < 50% | MRT [9]: 3.54 h | inhibition [10]: < 50% | Cmax [11]: 2330 ng/g | EC50 [12]: 71 nM | MRT [13]: 3.25 h | inhibition [14]: < 50% | microsomal CLint at 1 µM [15]: 17 µL/min/mg | microsomal CLint at 1 µM [16]: 24 µL/min/mg | Kp [17]: 1.68 | bioavailability [3]: 53.8% | Emax [18]: 114% | Cmax [19]: 1020 ng/g | fraction unbound at 24 h, 1 µM [20]: 0.199 | AUC(0-t) at 24 h [21]: 6200 ng·h/mL | AUC (Brain [22]): 3.731 µg·h/g | EC50 [1]: 75 nM | AUC(0-t) at 8 h [4]: 384 ng·h/mL | Emax [2]: 122% | Cmax [23]: 688 ng/mL | microsomal CLint at 1 µM [24]: 9 µL/min/mg | clearance [5]: 23.5 mL/min/kg | Tmax [25]: 1 h | Tmax [26]: 0.5 h | AUC(0-t) at 24 h [27]: 2430 ng·h/mL | MRT [28]: 2.29 h | Tmax [29]: 1 h | Activity (Mus musculus [30]): Non-Toxic | inhibition at 10 µM (dopamine D2L receptor): < 50% | Tmax [31]: 0.5 h | Kp [32]: 1.53 | Cmax [33]: 1210 ng/mL | inhibition (Mus musculus [34]): Active

Cc1nc(Cc2cccc(C(F)(F)F)c2)sc1-c1ccc(C(N)=O)nc1 [TP-024n]
Emax [35]: 11% | EC50 [1]: > 1000 nM

COc1cccc(Cc2nc(C)c(-c3ccc(C(N)=O)c(C)c3)s2)c1
EC50 [1]: 160 nM | Emax [2]: 85%

Cc1cc(-c2sc(Cc3cc(F)cc(Cl)c3)nc2C)ccc1C(N)=O
EC50 [1]: 25 nM | Emax [2]: 88%

Cc1nc(Cc2cccc(C(F)(F)F)c2)sc1-c1ccc(C(N)=O)c(C(F)(F)F)c1
EC50 [1]: 110 nM | Emax [2]: 92%

Cc1cc(-c2sc(Cc3cccc(N(C)C)c3)nc2C)ccc1C(N)=O
EC50 [1]: 690 nM | Emax [2]: 101%

Cc1nc(Cc2cccc(C(F)(F)F)c2)sc1-c1ccc(C(N)=O)cn1
EC50 [1]: 400 nM | Emax [2]: 70%

Cc1cc(-c2sc(Cc3cccc(F)c3)nc2C)ccc1C(N)=O
EC50 [1]: 260 nM | Emax [2]: 75%
